Active and inactive are the calls of the source. The rule behind the calls is not given here.
What was measured:
[1] = Effect on IL-1 beta release in Sprague-Dawley rat microglial cells at 2.5 uM by ELISA; assay type: toxicity, cell-based; conditions: microglia
Procedure, shortened: (§1)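 Primary cortical rat microglia in DMSO (≤0.1%) or vehicle for 1 h, then 100 ng/mL LPS for 24 h. TNF-α and IL-1β in culture medium by ELISA against standard curves (pg/mL), expressed as % of LPS-stimulated cultures. Mean ± SEM of 3 independent experiments; one-way ANOVA, Holm-Sidak test.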

SH-SY5Y = assay: Antioxidant activity in human SH-SY5Y cells assessed as reduction in intracellular ROS formation at 2.5 uM incubated for 24 hrs followed by incubation with t-BuOOH for 30 mins by H2DCF-DA staining based fluorescence analysis; assay type: functional; conditions: time 24.5 hrs
Procedure, shortened: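 SH-SY5Y (2×10^4 cells/well) exposed to 2.5 μM for 24 h, loaded with H2DCF-DA 30 min at room temperature, probe removed, then challenged with 50 μM t-BuOOH 30 min at room temperature. Fluorescence ex 485/em 535 nm, expressed as % ROS increase. Three independent experiments; one-way ANOVA with Dunnett's test.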

Microglia [2] = assay: Antiinflammatory activity against Sprague-Dawley rat microglial cells assessed as inhibition of LPS-induced IL-1 beta production at 1 uM pretreated with compound for 1 hr followed by LPS stimulation for 24 hrs by ELISA; assay type: functional, cell-based; conditions: time 25.0 hrs; procedure, shortened: as §1
Microglia [3] = assay: Cytotoxicity against Sprague-Dawley rat microglial cells assessed as decrease in cell viability at 5 uM incubated for 24 hrs by MTT assay; assay type: toxicity, cell-based
Procedure, shortened: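 Primary rat microglia, 6×10^4 cells/well, switched to serum-free medium 1 h before 24 h exposure (1–20 μM, DMSO ≤0.1%). MTT 0.18 mg/mL for 4 h at 37 °C, formazan dissolved in DMSO, absorbance 570 nm (reference 630 nm). Vehicle-treated cells = 100% viability.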

[4] = Effect on TNF-alpha release in Sprague-Dawley rat microglial cells at 2.5 uM by ELISA; assay type: toxicity, cell-based; conditions: microglia; procedure, shortened: as §1
Drosophila [5] = assay: Antioxidant activity in Spastin Drosophila (Tubulin/Gal4 RNAi DSpast) neurodegenerative model assessed as decrease in intracelluar ROS level in brain at 10 uM flies raised in compound-enriched food by DHE staining based fluorescence analysis; assay type: functional, organism-based
Procedure, shortened: (§2)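 Spastin-RNAi (Tubulin-Gal4 cross, 28 °C) third-instar larvae raised on compound-enriched food, dissected in HL3, stained 30 min with 30 μM DHE, fixed in 4% PFA, DAPI counterstained. Confocal imaging (DHE 580–630 nm); two 2500 μm² ROIs per muscle or two 1900 μm² ROIs per brain, 10–15 larvae per group; DHE/DAPI ratio.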

[6] = target: Amyloid-beta precursor protein (Homo sapiens) (UniProt P05067); assay: Anti-oligomeric activity against Abeta42 (unknown origin) assessed as depletion of the formation of toxic HMW Abeta42 oligomers at 2.5 uM measured after 2 to 10 days from sample solubilization by capillary electrophoresis assay; conditions: time 2-10 day
Procedure, shortened: (§3)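 Aβ42 stock diluted to 221 μM in 20 mM sodium phosphate pH 7.4 containing compound (ethanol stocks 1.53 mM). Capillary electrophoresis: BGE 80 mM sodium phosphate pH 7.4, 30 mbar × 3 s hydrodynamic injection, +12 kV, 25 °C, 200 nm detection. Oligomers assigned by effective mobility; HMW oligomer peak quantified semiquantitatively as normalised area %.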

Microglia [7] = assay: Antiinflammatory activity against Sprague-Dawley rat microglial cells assessed as inhibition of LPS-induced TNF-alpha production at 1 to 2.5 uM pretreated with compound for 1 hr followed by LPS stimulation for 24 hrs by ELISA; assay type: functional, cell-based; conditions: dose 1-2.5 µM, time 25.0 hrs; procedure, shortened: as §1
Drosophila [8] = assay: Antioxidant activity in Spastin Drosophila (Tubulin/Gal4 RNAi DSpast) neurodegenerative model assessed as decrease in intracelluar ROS level in A2 muscle at 10 uM flies raised in compound-enriched food by DHE staining based fluorescence analysis; assay type: functional, organism-based; procedure, shortened: as §2
[9] = target: Amyloid-beta precursor protein (Homo sapiens) (UniProt P05067); assay: Anti-oligomeric activity against Abeta42 (unknown origin) assessed as depletion of the formation of toxic HMW Abeta42 oligomers at 1 uM measured at day 7 to 10 from sample solubilization by capillary electrophoresis assay; conditions: time 7-10 day; procedure, shortened: as §3
Microglia [10] = assay: Antiinflammatory activity against Sprague-Dawley rat microglial cells assessed as downregulation of NLRP3 mRNA expression at 2.5 uM pretreated with compound for 1 hr followed by LPS stimulation for 6 hrs by real-time PCR analysis; assay type: functional, cell-based; conditions: time 7.0 hrs
Procedure, shortened: (§4)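 Primary cortical microglia (postnatal day 1 rat pups, shaken off mixed glial cultures, ~97% Iba1-positive). Compound (DMSO ≤0.1%) for 1 h, then 100 ng/mL ultra-pure E. coli LPS for 6 h. QIAzol RNA extraction, SuperScript IV reverse transcription, real-time PCR. Mean ± SEM, n = 3 in triplicate; one-way ANOVA, Holm-Sidak test.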

Microglia [11] = assay: Antiinflammatory activity against Sprague-Dawley rat microglial cells assessed as downregulation of TNF-alpha mRNA expression at 2.5 uM pretreated with compound for 1 hr followed by LPS stimulation for 6 hrs by real-time PCR analysis; assay type: functional, cell-based; conditions: time 7.0 hrs; procedure, shortened: as §4
Drosophila [12] = assay: Downregulation of Nrf2 transcript expression in Spastin Drosophila (Tubulin/Gal4 RNAi DSpast) neurodegenerative model at 10 uM flies raised in compound-enriched food by real-time PCR analysis; assay type: functional
Procedure, shortened: (§5)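 Total RNA from 5 third-instar Spastin-RNAi larvae raised on standard or compound-enriched food; Tubulin-Gal4/+ as control line. One-step SYBR RT-qPCR normalised to Rp49 by the 2^−ΔΔCt method. n = 3 experiments; one-way ANOVA, Tukey's test.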

Microglia [13] = assay: Antiinflammatory activity against Sprague-Dawley rat microglial cells assessed as inhibition of LPS-induced IL-1 beta production at 1 to 2.5 uM pretreated with compound for 1 hr followed by LPS stimulation for 24 hrs by ELISA; assay type: functional, cell-based; conditions: dose 1-2.5 µM, time 25.0 hrs; procedure, shortened: as §1
Microglia [14] = assay: Antiinflammatory activity against Sprague-Dawley rat microglial cells assessed as inhibition of LPS-induced TNF-alpha production at 2.5 uM pretreated with compound for 1 hr followed by LPS stimulation for 24 hrs by ELISA; assay type: functional, cell-based; conditions: time 25.0 hrs; procedure, shortened: as §1
[15] = Toxicity against Drosophila W1118 assessed as proportion of eclosed-flies at 50 uM measured after 72 hrs
Drosophila [16] = assay: Effect on CAT transcript expression in Spastin Drosophila (Tubulin/Gal4 RNAi DSpast) neurodegenerative model at 10 uM flies raised in compound-enriched food by real-time PCR analysis; assay type: functional; procedure, shortened: as §5
[17] = target: Amyloid-beta precursor protein (Homo sapiens) (UniProt P05067); assay: Anti-oligomeric activity against Abeta42 (unknown origin) assessed as depletion of the formation of toxic HMW Abeta42 oligomers at 5 uM measured at day 7 from sample solubilization by capillary electrophoresis assay; conditions: time 7.0 day; procedure, shortened: as §3
[18] = target: Keap1/Nrf2 (Homo sapiens) (UniProt Q16236+Q14145); assay: Activation of Keap1/Nrf2 in human SH-SY5Y cells assessed as Nrf2 nuclear translocation by measuring increase in nuclear to cytosolic Nrf2 ratio at 2.5 uM incubated for 3 hrs by western blot analysis; assay type: cell-based; conditions: filed as activator
Procedure, shortened: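 SH-SY5Y seeded 2×10^6 cells/dish, grown 24 h, then exposed 3 h at 37 °C, 5% CO2. Nuclear and cytosolic fractions immunoblotted for Nrf2, membranes stripped and reprobed for β-actin and lamin B1 as loading references. Mean ± SEM of three independent experiments; one-way ANOVA with Dunnett's test.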

[19] = Toxicity against Drosophila W1118 assessed as proportion of eclosed-flies at 20 uM measured after 72 hrs

Amyloid-beta precursor protein (Homo sapiens), sequence (P05067 whole entry): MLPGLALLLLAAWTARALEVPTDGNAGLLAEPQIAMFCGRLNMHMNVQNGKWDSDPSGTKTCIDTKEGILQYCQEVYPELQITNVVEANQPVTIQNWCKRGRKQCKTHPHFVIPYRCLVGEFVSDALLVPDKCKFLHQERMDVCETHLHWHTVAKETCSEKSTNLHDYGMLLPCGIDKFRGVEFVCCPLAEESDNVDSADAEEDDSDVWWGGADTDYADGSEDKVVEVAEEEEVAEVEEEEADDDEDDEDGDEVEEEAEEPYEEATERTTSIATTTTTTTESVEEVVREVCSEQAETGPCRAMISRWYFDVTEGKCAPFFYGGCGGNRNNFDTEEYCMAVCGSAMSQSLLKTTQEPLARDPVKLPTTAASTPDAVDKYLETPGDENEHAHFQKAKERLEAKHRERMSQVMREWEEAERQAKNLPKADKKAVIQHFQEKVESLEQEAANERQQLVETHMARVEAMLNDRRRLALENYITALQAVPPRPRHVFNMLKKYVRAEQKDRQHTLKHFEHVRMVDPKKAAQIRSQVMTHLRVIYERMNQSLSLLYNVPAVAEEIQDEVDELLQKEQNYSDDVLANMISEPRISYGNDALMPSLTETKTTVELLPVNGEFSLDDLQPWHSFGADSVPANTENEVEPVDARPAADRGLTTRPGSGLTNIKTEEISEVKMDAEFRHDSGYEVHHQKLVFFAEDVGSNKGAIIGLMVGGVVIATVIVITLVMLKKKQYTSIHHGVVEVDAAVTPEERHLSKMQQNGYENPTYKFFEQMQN
Keap1/Nrf2 (Homo sapiens), sequence (Q14145 whole entry, looked up): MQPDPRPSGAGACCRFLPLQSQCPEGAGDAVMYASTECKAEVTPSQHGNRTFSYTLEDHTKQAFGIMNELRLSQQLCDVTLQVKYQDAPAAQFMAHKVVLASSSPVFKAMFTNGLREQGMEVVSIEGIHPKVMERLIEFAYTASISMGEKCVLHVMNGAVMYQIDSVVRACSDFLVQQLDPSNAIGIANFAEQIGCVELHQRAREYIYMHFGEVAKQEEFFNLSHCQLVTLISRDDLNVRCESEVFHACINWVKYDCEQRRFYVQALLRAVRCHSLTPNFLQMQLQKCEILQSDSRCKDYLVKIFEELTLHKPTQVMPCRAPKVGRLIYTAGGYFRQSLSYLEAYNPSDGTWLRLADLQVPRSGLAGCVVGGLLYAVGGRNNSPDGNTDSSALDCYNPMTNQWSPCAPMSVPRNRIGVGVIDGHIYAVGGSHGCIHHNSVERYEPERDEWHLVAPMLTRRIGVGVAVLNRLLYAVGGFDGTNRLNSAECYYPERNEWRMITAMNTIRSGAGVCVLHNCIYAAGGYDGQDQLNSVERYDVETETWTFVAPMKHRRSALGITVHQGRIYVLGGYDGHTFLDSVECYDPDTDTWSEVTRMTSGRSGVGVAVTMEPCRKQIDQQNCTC
Keap1/Nrf2 (Homo sapiens), sequence (Q16236 whole entry, looked up): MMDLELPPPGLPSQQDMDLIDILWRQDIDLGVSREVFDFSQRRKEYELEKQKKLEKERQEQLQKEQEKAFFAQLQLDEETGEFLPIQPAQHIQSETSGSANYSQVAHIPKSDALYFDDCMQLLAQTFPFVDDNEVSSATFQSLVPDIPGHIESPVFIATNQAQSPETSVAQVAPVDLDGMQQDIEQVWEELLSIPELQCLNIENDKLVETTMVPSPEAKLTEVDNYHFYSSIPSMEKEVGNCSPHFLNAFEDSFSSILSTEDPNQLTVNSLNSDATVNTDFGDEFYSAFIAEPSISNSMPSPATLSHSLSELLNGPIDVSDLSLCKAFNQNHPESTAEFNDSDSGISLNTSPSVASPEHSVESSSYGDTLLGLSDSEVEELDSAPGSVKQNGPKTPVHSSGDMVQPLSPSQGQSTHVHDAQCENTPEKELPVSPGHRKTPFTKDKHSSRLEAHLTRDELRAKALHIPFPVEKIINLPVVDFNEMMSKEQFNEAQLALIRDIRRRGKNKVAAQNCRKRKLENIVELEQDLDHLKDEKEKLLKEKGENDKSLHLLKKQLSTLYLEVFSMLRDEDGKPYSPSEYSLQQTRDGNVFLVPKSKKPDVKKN

In the case of `CCCCn1cc(C/C(C(=O)/C=C/c2ccc(OC)cc2)=C(O)\C=C\c2ccc(OC)cc2)nn1`, the Activity [1] is reported as “Non-Toxic”, the inhibition at 2.5 µM (SH-SY5Y) is reported as 18% and the Activity (Microglia [2]) is reported as “Active”. For the same molecule, the Activity (Microglia [3]) was “Toxic”, the Activity [4] was “Non-Toxic” and the Activity (Drosophila [5]) was “Active”. The Activity [6] was “Active”, the Activity (Microglia [7]) was “Active” and the Activity (Drosophila [8]) was “Active”. The Activity [9] was “Active”, the Activity (Microglia [10]) was “Active” and the Activity (Microglia [11]) was “Active”. For the same molecule, the inhibition (Drosophila [12]) was “Active”, the Activity (Microglia [13]) was “Active” and the Activity (Microglia [14]) was “Active”. For the same molecule, the Activity [15] was 71.309%, the Activity (Drosophila [16]) was “inactive” and the Activity [17] was “Active”. For the same molecule, the Activity [18] was “Active” and the Activity [19] was 88.099%.

— ChEMBL document CHEMBL5321214, “Targeting the multifaceted neurotoxicity of Alzheimer's disease by tailored functionalisation of the curcumin scaffold” (Eur J Med Chem, 2023)
